High-throughput results: PubChem BioAssay, several laboratories
Rows were chosen to be rich in hits. Some 2.1% of all compounds tested hit in one or more screens of this group.
Apaf-1 inh: blocks human Apaf-1 apoptosome activity; O14727; reconstituted apoptosome caspase-3 activity, DEVD-Rh110 fluorescence; inhibition, % at 20 µM; 330,000 tested, 0.71% active; AID 489030; active = inhibition of at least 40% at 20 µM;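 note: plate controls were DMSO wells for no effect and DEVD-CHO caspase inhibitor wells for full effect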
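Material: reconstituted apoptosome with Apaf-1, cytochrome c, caspase-9, procaspase-3, dATP. Technique: Rh110 fluorescence intensity. Buffer or medium: pH 7.5 Hepes buffer with CHAPS, BSA, DTT. Times: 30 min plus 50 min, RT.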
PP1 inh: blocks human PP1-alpha phosphatase, a PP5 counter-screen | P62136 | purified PP1alpha, OMFP fluorescence | inhibition, % at 6.7 µM | 320,000 tested, 0.9% active;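 active = inhibition above the mean inhibition of all tested compounds plus 3 SD, computed separately for each screening campaign, cut at about 15% in these data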
Target sequence (P62136 whole entry, looked up): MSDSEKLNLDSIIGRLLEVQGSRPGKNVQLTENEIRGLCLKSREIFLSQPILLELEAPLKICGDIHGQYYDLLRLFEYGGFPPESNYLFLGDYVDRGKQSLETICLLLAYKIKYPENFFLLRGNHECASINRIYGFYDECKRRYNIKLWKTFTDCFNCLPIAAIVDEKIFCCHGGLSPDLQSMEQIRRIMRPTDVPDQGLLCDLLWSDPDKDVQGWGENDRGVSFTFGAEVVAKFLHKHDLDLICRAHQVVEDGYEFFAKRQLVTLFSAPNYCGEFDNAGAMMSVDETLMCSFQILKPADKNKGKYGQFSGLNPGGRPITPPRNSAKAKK
GSTO1 counter: blocks human GSTO1 in RBBP9 counter-screen; P78417; recombinant GSTO1, activity-based probe fluorescence polarization; inhibition, % at 5.96 µM; 300,000 tested, 1.1% active; AID 1974;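 active = inhibition above the campaign mean inhibition plus 3 SD, cut at about 35% in these data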;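 note: 0% = GSTO1-1 with DMSO and 100% = wells lacking GSTO1-1 enzyme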
PP5 primary: blocks human protein phosphatase 5 activity; P53041; purified PP5c, OMFP substrate fluorescence; inhibition, % at 6.7 µM; 320,000 tested, 0.18% active;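 active = inhibition above the campaign's mean inhibition across all tested compounds plus 3 SD, cut at about 9.5% in these data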;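 note: 0% = DMSO only and 100% = 100 µM cantharidin control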
TDP2 absorb: blocks human TDP2 phosphodiesterase activity. O95551. recombinant TDP2, T5PNP hydrolysis, p-nitrophenol absorbance 415 nm. inhibition, % at 12.8 µM. 370,000 tested, 0.34% active;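 active = inhibition above the mean of all tested compounds plus 3 SD, set per campaign, cut at about 25% in these data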;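 note: 0% = DMSO with enzyme and 100% = buffer with substrate but no TDP2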
Target sequence (O95551 whole entry, looked up): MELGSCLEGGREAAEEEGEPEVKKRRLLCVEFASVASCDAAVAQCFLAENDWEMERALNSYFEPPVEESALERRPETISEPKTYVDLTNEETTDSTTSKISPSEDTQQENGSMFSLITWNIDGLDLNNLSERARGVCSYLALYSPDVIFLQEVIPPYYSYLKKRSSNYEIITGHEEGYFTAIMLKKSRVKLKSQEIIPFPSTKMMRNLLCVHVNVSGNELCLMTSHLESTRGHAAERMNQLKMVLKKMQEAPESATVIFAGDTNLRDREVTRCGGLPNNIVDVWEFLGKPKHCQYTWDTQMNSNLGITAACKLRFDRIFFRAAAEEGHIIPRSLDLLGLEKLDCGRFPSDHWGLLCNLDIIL
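System – recombinant human TDP2 · Quantity – TDP2 enzyme at 120 nM final · Doses – single concentration, 12.8 µM nominal, with 1% DMSO · Incubation – 2 h at 37 °C · Measured by – epi absorbance of p-nitrophenol freed from T5PNP by hydrolysis · Read-out – % inhibition relative to enzyme-containing and enzyme-free wells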
TDP2 inh conf: confirmation of human TDP2 inhibitors | shares compounds with TDP2 absorb | recombinant human TDP2, absorbance read-out | inhibition, % at 12.8 µM | 1,100 tested, 22% active | AID 743263; in the data active = inhibition above about 25%;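 note: 0% = vehicle with enzyme and 100% = no enzyme buffer only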
* hit, by the source's call; · = no result shown.

SMILES	Apaf-1 inh	PP1 inh	GSTO1 counter	PP5 primary	TDP2 absorb	TDP2 inh conf
COC1OC(COCc2ccccc2)C2OC(C)(C)OC2C1O (centres undefined)	·	·	·	·	-1.2	·
Cc1cc(Nc2cccc(C(F)(F)F)c2)cc(=O)n1-c1cccc(C(F)(F)F)c1	·	·	·	·	-5.8	·
CCOc1ccc(NC2=C(OC)C(=O)c3ccccc3C2=O)cc1	29.1	2.9	39.5*	5.8	26.4*	22.2
Fc1cccc(Cl)c1C1Nc2cccc3cccc(c23)N1	23.2	6.5	31.6	3.4	18.2	·
Cc1ccc(C2C(C#N)=C(N)Oc3n[nH]c(-c4cccnc4)c32)o1 (centres undefined)	14.7	4.5	14.6	3.2	13.9	·
CC(=O)NC1C(=O)N(CCN2CCOCC2)c2ccc(F)cc21 (centres undefined)	3.2	·	·	·	31.7*	30.5*
Cc1ccc(NC(=O)C2CCN(C(=O)[C@@H]3Cc4ccccc4CN3)CC2)c(C)c1	-72.0	-0.9	3.7	0.5	25.4*	1.6
CC1=NNC(=O)C1CC(=O)N/N=C/C(C)=C/c1ccccc1 (centres undefined)	-4.6	-1.9	5.9	-1.5	-2.4	·
COc1ccc(OC)c(C(=O)COC(=O)c2ccc(C)o2)c1	13.4	-0.8	-5.6	-2.7	28.8*	5.4
C[C@@H]1CCN(C2CC2)S(=O)(=O)c2c(cccc2N2CC[C@@H](O)C2)O1	·	·	·	·	-1.0	·
Cc1nc2ccc(C(=O)OCc3nnc(-c4ccccc4)o3)cc2nc1C	5.3	·	·	·	24.6*	9.1
Cc1nnc(N/N=C/c2cccc(C(F)(F)F)c2)n1N	-1.4	-3.4	17.3	-0.7	82.5*	6.7
O=C1NNC(c2ccccc2)=N/C1=C\c1ccccc1Cl	·	·	·	·	55.9*	61.7*
c1ccc(Nc2cc(Nc3ccccc3)[nH]n2)cc1	5.0	-2.5	3.6	4.0	74.8*	5.9
NC(=O)c1sc2nc(-c3ccccc3)ccc2c1N	-7.4	-0.5	2.5	4.1	-0.4	·
CCOc1ccc(N2CC(C(=O)N3CCN(C(=O)c4ccco4)CC3)CC2=O)cc1 (centres undefined)	5.1	-1.1	-3.7	0.5	25.6*	5.4
CC1=NN(c2ccccc2)C(=O)C1=C(C)C	38.3	0.3	35.1*	4.0	37.1*	12.2
Nc1cc2nn(-c3ccccc3)nc2cc1Cl	·	·	·	·	69.9*	46.7*
COc1ccc(Cc2nc3ccc(C(=O)N4CCCCC4CCO)cc3o2)cc1 (centres undefined)	0.7	-1.5	-2.0	1.9	24.8*	10.2
Cc1nn2c(=O)cc(CSc3ccccc3NC(=O)c3ccccc3)nc2s1	-0.5	0.5	0.2	1.8	26.2*	-5.2
Cc1c(C=O)c(C=O)c(C)n1Cc1ccccc1	10.6	-4.3	2.5	-1.2	24.9*	0.5
COc1cccc(CNC(=O)[C@H]2CCCN2C(=O)[C@H]2CCCN2C(=O)N2CCOCC2)c1	·	·	·	·	-1.9	·
O=C(Nc1cccc2nsnc12)c1ccc(-c2ccc(Br)cc2)o1	33.4	2.3	5.4	-3.6	24.6*	4.7
Cc1ccc(C)c(N=Cc2cc3c(cc2[N+](=O)[O-])OCO3)c1	34.5	1.7	19.7	1.5	9.9	·
COc1cc(/C=C2\C(=O)N(c3ccccc3)N=C2C)ccc1Oc1ccc([N+](=O)[O-])cc1[N+](=O)[O-]	·	-0.6	32.9	2.5	64.7*	16.0
SMILES	Apaf-1 inh	PP1 inh	GSTO1 counter	PP5 primary	TDP2 absorb	TDP2 inh conf
CCOC(=O)C(=O)N/N=C/c1cccc(Br)c1	1.5	-3.5	7.2	0.9	24.7*	-4.4
COc1cccc(NC(=O)c2cccc(C(=O)Nc3cccc(OC)c3)n2)c1	3.9	-6.6	1.7	4.7	24.8*	-6.3
CCOC(=O)c1sc(NC(=O)CNCc2ccccn2)c(C(=O)OCC)c1C	27.7	9.2	5.3	1.8	25.7*	0.0
Cn1cccc1C(=O)N1CCN(S(=O)(=O)c2ccccc2F)CC1	·	·	·	·	0.1	·
COC(=O)c1cc(NC(=O)c2cc3ccccc3o2)cc(C(=O)OC)c1	3.3	-0.8	5.1	-0.1	26.2*	0.8
COc1cc(C2C(C#N)=C(N)Oc3n[nH]c(-c4cccnc4)c32)cc(Br)c1O (centres undefined)	8.6	0.0	13.8	2.5	31.0*	-3.9
O=C(CSc1nc2ccccc2nc1N1CCCC1)N1CCN(c2cccc(C(F)(F)F)c2)CC1	·	·	·	·	-4.5	·
O=C(Nc1ccc(S(=O)(=O)Nc2ncccn2)cc1)c1ccccc1Br	3.3	-4.3	1.9	-1.2	26.2*	-7.7
O=C(NC1CCCC1)C(c1ccc(F)cc1)N(Cc1ccc(F)cc1)C(=O)c1ccn[nH]1 (centres undefined)	2.4	-5.3	-6.8	1.3	-3.6	·
CCOC(=O)[C@]12CCCC=C1N(Cc1ccc(OC)cc1)C(=O)[C@@H]2CC(=O)N1CCC(c2ccccc2)CC1	·	·	·	·	-0.9	·
Cc1ccc(OCCNC(=O)c2ccc(NC(=O)CC3SC(N4CCCC4)=NC3=O)cc2)cc1 (centres undefined)	8.6	-5.8	10.8	1.8	40.2*	-1.4
O=C(CSc1nnc(-c2ccccn2)n1-c1ccccc1)Nc1ccccc1-c1ccccc1	·	·	·	·	-12.8	·
CCn1c(=O)cc(SCC(=O)N2CCOCC2)c2ccccc21	-13.3	-3.4	-1.1	0.2	2.3	·
CCCCS(=O)(=O)N1CCCc2nc(CC)c(CC)cc21	·	·	·	·	5.1	·
C[n+]1cccc2cccc([O-])c21	·	·	·	·	27.4*	28.4*
COC(=O)c1cccc(NC(=O)c2cc3ccccc3o2)c1	17.6	0.9	-2.7	4.7	-12.2	·
COC(=O)[C@]12C[C@H](CC(=O)N3CCCCC3)C(=O)N(Cc3ccc(Cl)cc3Cl)C1=C[C@H](C1CCCC1)O[C@@H]2C	·	·	·	·	-3.5	·
CN(C)c1ccc(CNC(=O)/C=C/[C@H]2O[C@@H](n3ccc(=O)[nH]c3=O)[C@H](O)[C@@H]2O)cc1	·	·	·	·	5.4	·
C[C@@H]1ON(C)[C@H]2C[C@H]3c4[nH]c5cccc(Br)c5c4CCN3C(=O)[C@@H]12	·	·	·	·	-13.7	·
Cc1ccccc1NC(=O)CN1CCN(C)CC1	3.0	8.9	12.8	-0.7	35.9*	5.3
O=C(Nc1nc2ccc(Cl)cc2s1)c1ccco1	-7.2	1.7	3.4	-1.7	-10.7	·
CCOC(=O)CNC(=O)N(C)[C@H]1C[C@H]2c3[nH]c4c(-c5ccccc5)cccc4c3CCN2C(=O)[C@H]1[C@H](C)O	·	·	·	·	-4.2	·
C=CCN1C=C2C(=O)C(C)(OC(=O)c3cccs3)C(=O)C=C2C=C1CCCC(=O)OC (centres undefined)	29.4	-1.2	30.8	5.7	25.9*	4.5
C#CCNC(=O)C[C@H]1C(=O)N(CCCOC)C2=CCCC[C@@]21C(=O)OCC	·	·	·	·	1.3	·
C[C@@H]1CN(c2ccc(N3CCNC[C@H]3C)cc2C#N)CCN1Cc1ccccc1	·	·	·	·	1.4	·
